Source: PubChem (Broad Institute)
Sampled rows, rich in hits. Any-hit rate of the full collection: about 1.3%.
ERp5 inh = blocks human ERp5 reductase activity on insulin. inhibition, % at 9.99 µM. ERp5 insulin aggregation, absorbance 650 nm, 90 min. 350,000 tested, 0.05% active. AID 651711;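 active = mean replicate inhibition above about 25%, with every replicate also reaching it, limit read from the data, passing the limit was not always enough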
FN deposition inh = fibronectin deposition inhibition; AH1F fibroblasts, Alexa488-fibronectin deposition fluorescence, overnight; inhibition, % at 12.6 µM; 350,000 tested, 0.086% active; AID 743247;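 active = mean inhibition across replicates of 30% or more, regardless of how many single replicates reach that level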;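 note: positive control wells lacked labelled fibronectin entirely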
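Assay system: AH1F fibroblast monolayer, labelled fibronectin deposition. Amount: 10000 cells per well. Also added: labelled fibronectin 24 nM. Compound: single-point pinned compound. Incubation: cell attachment 1 h, compound and FN exposure overnight. Detection: fluorescence after three HBSS washes, excitation 485 nm, emission 525 nm. Read-out: inhibition of fibronectin deposition signal.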
AF4-AF9 inh = blocks AF4 peptide binding to human AF9; inhibition, % at 10 µM; AID 651704; 350,000 tested, 0.47% active; AlphaScreen, biotin-AF4 peptide binding to FLAG-AF9;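 active = every replicate reaching a set inhibition limit, whatever the replicate mean, cut at about 25% in these data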;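 note: 0% = plate neutral control median and 100% = total signal loss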
PDI turbidity = PDI (human) enzyme inhibition; P07237; PDI insulin aggregation turbidity, A650, 90 min; inhibition, % at 10 µM; 350,000 tested, 0.052% active;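 active = mean inhibition across replicates of 30% or more, whatever share of single replicates reach that level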
SIRT5 inh = blocks human SIRT5 desuccinylation of peptide; inhibition, % at 15 µM; 330,000 tested, 1.1% active; AID 652115; Q9NXA8; Purified SirT5, succinyl-peptide AMC, trypsin-coupled fluorescence; in the data active = inhibition above about 15%
Target sequence (Q9NXA8 whole entry, looked up): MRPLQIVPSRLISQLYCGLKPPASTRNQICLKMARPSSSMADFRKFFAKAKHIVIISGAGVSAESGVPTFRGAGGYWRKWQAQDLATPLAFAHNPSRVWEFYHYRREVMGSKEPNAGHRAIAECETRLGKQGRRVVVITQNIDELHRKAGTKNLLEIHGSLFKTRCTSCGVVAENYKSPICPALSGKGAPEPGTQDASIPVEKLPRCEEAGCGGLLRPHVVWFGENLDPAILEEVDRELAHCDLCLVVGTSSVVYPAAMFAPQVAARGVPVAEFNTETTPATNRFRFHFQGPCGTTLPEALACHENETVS
The depositor's hits bear a star; / = no result shown; ! = a repeat was not active.

SMILES	ERp5 inh	FN deposition inh	AF4-AF9 inh	PDI turbidity	SIRT5 inh
Cc1cccc(-c2ccc([C@@H]3[C@@H](CO)N4C(=O)CN(S(=O)(=O)c5cccc(F)c5)C[C@@H]34)cc2)c1	0.7	/	-0.2	/	20.4*
O=C(c1cc(O)c(O)c([N+](=O)[O-])c1)c1ccccc1F	4.0	6.4	25.7*	-8.7	4.9
Cc1ccc(S(=O)(=O)Nc2ccc3c(c2)C(=O)N([C@@H](C)CO)C[C@@H](C)[C@@H](CN(C)C(=O)Nc2cccc4ccccc24)OCCCC[C@@H](C)O3)cc1	2.1	-12.4	-0.7	/	16.6*
CCC(=O)N1CCC2(CC1)CN(CC1CCOCC1)[C@@H](CO)c1c2c2ccc(OC)cc2n1C	-1.4	/	-7.5	/	1.7
Cc1noc(C)c1C(=O)OCC(=O)NCCc1ccc(Cl)cc1	/	-4.8	/	35.4*	/
CCCn1c(SCC(=O)Nc2ccc3c(c2)OCO3)nc2c1c(=O)n(C)c(=O)n2C	3.2	8.8	/	-7.2	24.6*
CCOC(=O)C1(CCOC)CCN(Cc2cnc(-c3cccc(C)c3)nc2)CC1	-3.0	-5.0	2.7	-7.0	20.4*
CCC(=O)N1[C@H](CO)[C@@H](c2ccccc2)C12CN(CCC(F)(F)F)C2	-6.4	/	2.2	/	15.4*
Cc1cc(C)cc(Cn2cc(CN3CC(N4CCN(CCO)CC4)CS3(=O)=O)nn2)c1 (stereo unspecified)	-2.0	5.0	-0.7	/	29.3*
CCCNC(=O)N[C@H]1CC[C@@H](CCn2cc(C3CCCCC3)nn2)O[C@@H]1CO	1.4	-0.3	-13.1	/	1.6
Cc1[nH]n(-c2ccccc2)c(=O)c1C(C[N+](=O)[O-])c1ccc(F)cc1 (stereo unspecified)	/	2.2	/	1.5	/
CCn1c(SCC(=O)Nc2ccc3c(c2)OCO3)nc2c1c(=O)n(C)c(=O)n2C	/	/	/	-16.8	/
CC(=O)N1CCCN(Cc2cn(-c3ccc(C)cc3)nc2-c2cccc(C)c2)CC1	2.8	4.3	-3.3	10.8	1.5
CCCNC(=O)c1ccc2c(=O)c(O)c(-c3ccc(C)cc3)[nH]c2c1	6.4	/	5.6	1.0	-2.3
CO[C@@H]1CN(C)C(=O)c2cc(NC(C)=O)ccc2OC[C@@H](C)N(C(=O)c2ccccc2F)C[C@@H]1C	-0.6	1.2	2.1	/	0.2
Clc1ccc2nc(COc3ccccc3)[nH]c2c1	-0.5	15.0	0.1	7.9	-4.2
Cn1c(=O)c2c(nc(CN3CCN(c4ccccc4F)CC3)n2CCCc2ccccc2)n(C)c1=O	/	/	/	-4.1	/
COc1ccc(C(=O)C2CCN(C(=S)NCCc3ccccc3)CC2)cc1	-3.1	-0.9	0.6	3.0	16.2*
CCOC(=O)/C(C#N)=C1/C(=O)N(Cc2ccccc2)c2ccccc21	-2.7	-7.4	1.3	25.4	21.3*
COc1ccc(NCc2ccc(OC)c(Cn3ccnc3)c2)c(OC)c1	2.4	-2.0	33.6*	0.4	-0.5
C=CCNC(=O)CN1CCC(c2nc3cc(C)c(C)cc3[nH]2)CC1	2.0	3.0	-1.9	3.0	17.7*
Cc1ccc(C)c(S(=O)(=O)N2CCN(CC(=O)Nc3ccc4c(c3)OCCO4)CC2)c1	/	2.2	/	5.6	/
COc1cc(C2CC(=O)Oc3c(C(CCN4CCCC(C)C4)c4ccc(N(C)C)cc4)c(OC)cc(OC)c32)cc(OC)c1OC (stereo unspecified)	4.8	16.2	39.1*	0.4	-0.3
O=C(C[C@H]1C[C@H]2c3cc(NC(=O)Nc4ccc(C(F)(F)F)cc4)ccc3O[C@H]2[C@H](CO)O1)NCc1ccc2c(c1)OCO2	-0.8	-0.7	0.6	/	7.4
CCCNC(=O)c1ccc2nc(-c3ccccc3)c(-c3ccccc3)nc2c1	-1.1	/	/	10.0	-5.9
C[C@@H]1CN([C@@H](C)CO)S(=O)(=O)c2ccc(-c3cccc(F)c3)cc2O[C@H]1CN(C)C(=O)Nc1cc(F)ccc1F	2.3	/	0.1	/	4.7
O=C(O)Cc1c[nH]c2cccc(O)c12	2.8	/	-2.4	/	33.2*
Cc1cccc(NC(=O)CSc2nnc(-c3n[nH]c4ccccc34)o2)c1	9.4	-2.3	-6.5	-5.2	15.5*
